# From ChEMBL document CHEMBL5329191, “Optimization of the 2-arylquinazoline-4(3H)one scaffold for a selective and potent antitrypanosomal agent: modulation of the mechanism of action through chemical functionalization” (RSC Med Chem, 2023)
# The source made the active and inactive calls. No cut-off for these calls is given here.
# Tests used:
# Leishmania infantum [1] = assay: Antileishmanial activity against Leishmania infantum promastigotes; format: functional, organism-based
# Trypanosoma cruzi [2] = assay: Antitrypanosomal activity against of Trypanosoma cruzi epimastigotes; format: functional, organism-based
# [3] = Solubility of the compound by UV-Vis spectroscopy; format: physicochemical
# Procedure, shortened: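 Solubility in μM was determined by UV-Vis spectroscopy.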
# [4] = Mutagenicity in Salmonella typhimurium TA98 assessed as number of revertant colonies at 20 uM by Ames test (reference value: 4); format: toxicity; settings: salmonella enterica subsp. enterica […]
# Procedure, shortened: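 Ames reverse-mutation assay in Salmonella typhimurium TA 98. Revertant colonies were counted at five escalating dose levels alongside a zero-dose (spontaneous revertant) negative control and a 4-nitro-o-phenylenediamine positive control. A compound was called mutagenic when revertants exceeded twice the negative control at two consecutive dose levels.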
# Trypanosoma cruzi [5] = assay: Antitrypanosomal activity against of Trypanosoma cruzi epimastigotes assessed as increase in IC50 in presence of FA; format: functional
# Leishmania infantum [6] = assay: Antileishmanial activity against Leishmania infantum promastigotes assessed as increase in IC50 in presence of FA; format: functional
# Leishmania infantum [7] = assay: Antileishmanial activity against Leishmania infantum promastigotes in presence of FA; format: functional, organism-based
# Trypanosoma cruzi [8] = assay: Antitrypanosomal activity against of Trypanosoma cruzi epimastigotes in presence of FA; format: functional, organism-based
# Trypanosoma cruzi [9] = assay: Antitrypanosomal activity against of Trypanosoma cruzi epimastigotes at 25 uM; format: functional
# [10] = Selectivity index, ratio of CC50 for mouse J774.1 cells to IC50 for Trypanosoma cruzi epimastigotes; format: toxicity; settings: read-out: Ratio CC50/IC50
# Procedure, shortened: (§1)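 Cytotoxicity (CC50) was measured on murine J774.1A macrophages. Selectivity index is CC50 divided by parasite IC50 (promastigote, epimastigote or axenic amastigote). Values are the mean of three independent experiments.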
# Leishmania infantum [11] = assay: Antileishmanial activity against Leishmania infantum axenic amastigotes; format: functional, organism-based
# [12] = Cytotoxicity against mouse J774.1 cells; format: toxicity, cell-based; procedure, shortened: as §1
# [13] = Selectivity index, ratio of CC50 for mouse J774.1 cells to IC50 for Leishmania infantum promastigotes; format: toxicity; settings: read-out: Ratio CC50/IC50; procedure, shortened: as §1
# [14] = Selectivity index, ratio of CC50 for mouse J774.1 cells to IC50 for Leishmania infantum amastigotes; format: toxicity; settings: read-out: Ratio CC50/IC50; procedure, shortened: as §1
# Trypanosoma cruzi [15] = assay: Induction of NO production in Trypanosoma cruzi epimastigotes by Griess method; format: functional, organism-based
# Procedure, shortened: (§2)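 NO production in parasite cultures was measured at three test concentrations, either 25, 50 and 100 μM or 1, 5 and 10 μM depending on the compound.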
# Leishmania infantum [16] = assay: Induction of NO production in Leishmania infantum promastigotes at highest concentration by Griess method; format: functional; procedure, shortened: as §2
# Trypanosoma cruzi [17] = assay: Induction of ROS production in Trypanosoma cruzi epimastigotes by DCFH-DA staining based flow cytometry analysis; format: functional, organism-based
# Procedure, shortened: (§3)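 Oxidative stress in parasite cultures was read fluorometrically with the 2,7-dichlorodihydrofluorescein diacetate (DCFH-DA) probe against a negative-control culture, and was also run with metal cations present.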
# Leishmania infantum [18] = assay: Induction of ROS production in Leishmania infantum promastigotes by DCFH-DA staining based flow cytometry analysis; format: functional, organism-based; procedure, shortened: as §3
# Trypanosoma cruzi [19] = assay: Induction of NO production in Trypanosoma cruzi epimastigotes at highest concentration by Griess method; format: functional; procedure, shortened: as §2
# Leishmania infantum [20] = assay: Induction of NO production in Leishmania infantum promastigotes by Griess method; format: functional, organism-based; procedure, shortened: as §2
smiles,measurement,setting,value
Cc1ccc(-c2nc3ccccc3/c(=N/N=C/c3ccc([N+](=O)[O-])o3)[nH]2)cc1,IC50,Leishmania infantum [1],> 25 µM
same,IC50,Trypanosoma cruzi [2],> 25 µM
same,solubility,[3],7.23 µM
Nc1ccc([N+](=O)[O-])cc1N,Activity,[4],365
Oc1nc(-c2ccc(F)cc2)nc2ccccc12,IC50,Leishmania infantum [1],8.67 µM
same,Activity,Trypanosoma cruzi [5],47%
same,Activity,Leishmania infantum [6],14%
same,IC50,Trypanosoma cruzi [2],22.7 µM
same,IC50,Leishmania infantum [7],9.78 µM
same,IC50,Trypanosoma cruzi [8],33.2 µM
NNc1nc(-c2ccccc2)nc2ccccc12,IC50,Leishmania infantum [1],12.7 µM
same,inhibition at 25 µM,Trypanosoma cruzi [9],42.7%
same,IC50,Trypanosoma cruzi [2],> 25 µM
O=c1[nH]c(-c2ccc(Br)cc2)nc2ccccc12,IC50,Leishmania infantum [1],6.89 µM
same,IC50,Trypanosoma cruzi [2],19.8 µM
O=[N+]([O-])c1ccc(/C=N/N=c2\[nH]c(-c3cccc(Br)c3)nc3ccccc23)o1,IC50,Leishmania infantum [1],> 25 µM
same,IC50,Trypanosoma cruzi [2],> 25 µM
same,solubility,[3],5.67 µM
CC1CS(=O)(=O)CCN1/N=C/c1ccc([N+](=O)[O-])o1 (stereo not drawn) [NIFURTIMOX],selectivity ratio,[10],36.3
CCCCCCCCCCCCCCCCOP(=O)([O-])OCC[N+](C)(C)C [MILTEFOSINE],IC50,Leishmania infantum [1],10.1 µM
same,IC50,Leishmania infantum [11],8.69 µM
same,CC50,[12],89.2 µM
same,selectivity ratio,[13],8.9
same,selectivity ratio,[14],10.1
O=c1[nH]c(-c2cccc(Br)c2)nc2ccccc12,IC50,Leishmania infantum [1],> 25 µM
same,IC50,Trypanosoma cruzi [2],> 25 µM
NNc1nc(-c2ccc(Cl)cc2)nc2ccccc12,IC50,Leishmania infantum [1],1.56 µM
same,Activity,Trypanosoma cruzi [15],Dose-Dependent Effect
same,Activity,Trypanosoma cruzi [5],42%
same,Activity,Leishmania infantum [16],>4 µM
same,Activity,Trypanosoma cruzi [17],inactive
same,Activity,Leishmania infantum [6],31%
same,IC50,Trypanosoma cruzi [2],11.5 µM
same,Activity,Leishmania infantum [18],inactive
same,Activity,Trypanosoma cruzi [19],>2 µM
same,Activity,Leishmania infantum [20],Dose-Dependent Effect
same,IC50,Leishmania infantum [7],2.05 µM
same,IC50,Trypanosoma cruzi [8],19.1 µM
O=[N+]([O-])c1ccc(/C=N/N=c2\[nH]c(-c3ccc(Cl)cc3)nc3ccccc23)o1,IC50,Leishmania infantum [1],> 25 µM
same,IC50,Trypanosoma cruzi [2],> 25 µM
same,solubility,[3],3.21 µM
Cc1ccc(-c2nc(NN)c3ccccc3n2)cc1,IC50,Leishmania infantum [1],1.2 µM
same,IC50,Trypanosoma cruzi [2],18 µM
